# High-throughput results from PubChem.
# Compounds with a hit are over-represented: about 3.7% of the library has one in this group of screens.
# core dimer inh: blocks dimerization of HCV core protein; AID 1899; TR-FRET GST/Flag-core106 dimerization, 1536-well; inhibition, % at 5 µM; 300,000 tested, 0.33% active;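 active = inhibition above the mean of all tested compounds plus 3 SD, set per screening campaign, cut at about 45% in these data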
#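 System: GST-tagged and Flag-tagged HCV core protein residues 1-106 / Input: core106 proteins, GST 13.5 nM and Flag 17 nM / Buffer or medium: KF-containing HEPES buffer, pH 7.45, DTT, CHAPS, BSA / Probe or stimulus: Eu-anti-GST and XL665-anti-Flag labelled anti-tag antibodies / Schedule: 4 h, 22.5 °C incubation / Technique: TR-FRET 671 and 617 nm emission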
# rCAG binder: molecules binding r(CAG) RNA repeats | 370,000 tested, 1.3% active | AID 651821 | r(CAG) RNA repeat, TO-PRO-1 dye displacement fluorescence | inhibition, % at 3 µM;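 active = inhibition above the plate cutoff, the mean of all test compounds on that plate plus 3 SD, cut at about 35% in these data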;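 note: higher means more dye released from RNA so lower well fluorescence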
# NS3 helicase inh: HCV NS3 helicase inhibition. 290,000 tested, 0.56% active. inhibition, % at 10.9 µM. AID 1800. NS3 helicase DNA unwinding, Cy5 molecular beacon fluorescence;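 active = inhibition above the mean of all tested compounds plus 3 SD, set per campaign, cut at about 35% in these data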
#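 System: NS3 helicase fragment of HCV / Schedule: 1 h at 25 °C / Control set: DMSO alone as 0% and 110 µM thioflavine S as 100% / Reagent: Cy5/quencher beacon DNA duplex and ATP to start / Technique: Cy5 fluorescence / Replication: singlicate / Evaluation: % inhibition of end-to-start signal ratio versus controls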
# TAAR1 agonist: human TAAR1 agonism; Q96RJ0; CHO RD-HGA16 TAAR1, Fluo-8 calcium fluorescence; vehicle wells 0%, saturating PEA agonist 100%; activation, % at 3 µM; 360,000 tested, 0.99% active; AID 624467;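 active = activation above the mean activation of all test compounds in the run plus 3 SD, cut at about 38% in these data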
# Target sequence (Q96RJ0 whole entry, looked up): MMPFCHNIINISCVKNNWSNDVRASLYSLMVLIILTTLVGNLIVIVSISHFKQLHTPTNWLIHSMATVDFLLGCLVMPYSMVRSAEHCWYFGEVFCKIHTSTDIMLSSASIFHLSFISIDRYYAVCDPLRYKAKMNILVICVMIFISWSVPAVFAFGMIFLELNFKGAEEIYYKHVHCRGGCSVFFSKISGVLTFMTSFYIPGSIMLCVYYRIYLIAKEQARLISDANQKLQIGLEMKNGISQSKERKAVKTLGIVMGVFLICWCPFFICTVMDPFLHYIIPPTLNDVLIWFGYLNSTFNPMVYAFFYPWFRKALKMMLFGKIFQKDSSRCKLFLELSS
#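 Repeats: no replicates (n 1) | Material: CHO-derived RD-HGA16 cells with stable Gα16 and human TAAR1 | Technique: Kinetic Fluo-8 calcium fluorescence | Schedule: 17-24 h seeding, 75 min 37 °C dye, 30 min RT | Evaluation: % activation from peak over basal fluorescence ratio, DMSO-to-PEA scaled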
# TAAR1 antagonist: human TAAR1 antagonism. 360,000 tested, 1.5% active. inhibition, % at 3 µM. Q96RJ0. CHO RD-HGA16 TAAR1, Fluo-8 calcium fluorescence, antagonist;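 active = inhibition above a per-plate cutoff, the mean inhibition of test compounds on that plate plus 3 SD, cut at about 49% in these data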
#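 Assay system: RD-HGA16 CHO cells with stable hTAAR1 and Gα16 / Reagent: EC80 β-phenethylamine stimulus / Doses: 3 µM, single point / Timing: dye loading 75 min at 37 °C, then 30 min room temperature / Measured by: Fluo-8 intracellular calcium dye fluorescence, real-time kinetic reads / Controls: vehicle wells and EC80 agonist wells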
# rCAG bind conf: r(CAG) RNA repeat binding, confirmation; 4,300 tested, 70% active; inhibition, % at 3 µM; TO-PRO-1 dye displacement fluorescence; AID 652065; shares compounds with rCAG binder;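 active = inhibition above a per-plate cutoff, the mean inhibition of sample wells plus 3 SD, cut at about 35% in these data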;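 note: loss of TO-PRO-1 fluorescence as compound displaces dye from 1x1 AA loop RNA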
# dCAG dye counter: counter-screen for rCAG RNA binders: DNA CAG dye complex inhibitors; 4,300 tested, 94% active; shares compounds with rCAG binder; d(CAG) DNA oligo TO-PRO-1 dye displacement, fluorescence; inhibition, % at 3 µM;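 active = inhibition above its plate's cutoff, the mean test-well inhibition plus 3 SD, cut at about 4.8% in these data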;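 note: hits displace the dye from DNA and so lower well fluorescence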
# DNA CAG DR: counter-screen for rCAG binders: inhibitors of DNA CAG TO-PRO-1 complex. IC50, µM. DNA CAG/GTC duplex TO-PRO-1 dye displacement fluorescence. shares compounds with rCAG binder. 250 tested, 20% active. AID 686960; in the data active = IC50 below about 10 µM
# A number is an active result; 0 = inactive; - = not tested or not shown.
SMILES,core dimer inh,rCAG binder,NS3 helicase inh,TAAR1 agonist,TAAR1 antagonist,rCAG bind conf,dCAG dye counter,others
O=C(Nc1nncs1)c1cc(-c2ccco2)nc2ccccc12,-,48,-,0,0,0,7.1,
O=C(CSc1nnc(-c2ccncc2)n1-c1ccc(Cl)cc1)c1ccc(Cl)c(Cl)c1,-,0,-,-,-,-,-,
COc1ccc(Cc2nnc(NS(=O)(=O)c3ccc(Cl)cc3)s2)cc1OC,0,49,0,0,0,53,16,
O=C(Nc1ccc(Cl)cc1)c1ccc(S(=O)(=O)N2CCOCC2)cc1,0,0,0,0,0,-,-,
CC(C)[C@H](NC(=O)c1ccc(Cl)c(Cl)c1)C(=O)N1CCC[C@H]1C(=O)NCc1ccccc1,-,0,-,0,0,-,-,
Cc1ccc2nc(/C(C#N)=C\c3cc(O)ccc3[N+](=O)[O-])[nH]c2c1,0,0,0,0,0,-,-,
O=C(CSc1ccsc1[N+](=O)[O-])Nc1cccc(F)c1,-,35.2,0,0,0,0,12.3,
COc1ccc(C)cc1NC(=S)NNC(=O)c1c(Br)cnn1C,0,53.9,0,0,0,0,4.4,
CCOc1cc(/C=C\c2nc(O)c([N+](=O)[O-])c(=O)[nH]2)ccc1OC(C)CC (stereo not drawn),0,44.7,0,0,0,45.7,9.5,DNA CAG DR=0
CCOc1ccc(/C=N/NC(=O)c2ccc(Cn3cc([N+](=O)[O-])cn3)o2)cc1,0,0,0,0,0,-,-,
COc1cccc(CNC(=O)c2c[nH]n3c(=O)c(Cl)c(C)nc23)c1,0,61,0,0,0,35,8.0,
O=C(O)c1ccc(N2C(=O)CC(SC(=NCc3ccc4c(c3)OCO4)Nc3ccccc3)C2=O)cc1 (stereo not drawn),0,69,0,0,0,62,23,
CCc1ccc(-n2c(=S)sc3c(=O)n(-c4ccccc4)c(SCC(=O)O)nc32)cc1,0,41,0,0,0,0,6.9,
Cc1nn(-c2ccccc2)c2sc(-c3nnc(SCC(=O)O)o3)cc12,0,46,0,0,0,56,15,
O=C(C[C@H]1C/C=C/CC[C@H](Cc2ccc(F)cc2)C(=O)O[C@H](c2ccccc2)CNC1=O)NCCO,-,0,-,0,0,-,-,
CC(C)NC(=O)N[C@H]1C[C@@H]2O[C@H](CO)CC[C@@H]2O[C@@H]1CCc1ccc(-c2ccccc2F)cc1,-,0,-,-,-,-,-,
Cc1ccc(C(=O)N2N=C(c3ccc(NS(C)(=O)=O)cc3)CC2c2cccs2)cc1 (stereo not drawn),0,0,0,0,0,-,-,
CC(C)C(=O)NC(NC(=S)Nc1ccc(S(N)(=O)=O)cc1)C(Cl)(Cl)Cl (stereo not drawn),0,45.7,0,0,0,0,0,
Nc1c(C(=O)Nc2ccc(Cl)c(C(=O)O)c2)sc2nc3c(cc12)CCCC3,0,0,0,0,0,-,-,
CCc1nnc(NS(=O)(=O)c2ccc(NC(=O)c3cccc4ccccc34)cc2)s1,0,64,0,0,0,44,16,
CN(Cc1ccccc1)c1cc2c(c3c1ccn3C)C1CCC2C1 (stereo not drawn),-,0,-,0,0,-,-,
O=C(O)c1ccc2c(c1)C(=O)N(Cc1ccccc1)C2=O,0,0,0,0,0,-,-,
O=C(Nc1ccc(F)cc1)Nc1nnc(Cc2ccccc2)s1,0,42,0,0,0,0,15,
COc1cc(/C=C/c2ccc3cccc([N+](=O)[O-])c3n2)ccc1OCC(=O)O,0,48,0,0,0,47,13,
O=[N+]([O-])c1ccc(NCCCO)c(S(=O)(=O)N2CCOCC2)c1,0,0,0,0,0,-,-,
Cn1c(C(=O)N2CCN(c3ccc(Cl)cc3)CC2)cc2c(=O)[nH]c3ccccc3c21,0,0,0,0,0,-,-,
O=C(O)/C(=C\c1cccc(F)c1)c1ccc(S(=O)(=O)N2CCCCC2)s1,0,0,0,0,0,-,-,
